Data reported in ChEMBL document CHEMBL1123433, “Synthesis of anthraquinonyl glucosaminosides and studies on the influence of aglycone hydroxyl substitution on superoxide generation, DNA binding, and antimicrobial properties” (J Med Chem, 1986).
≈ marks a conversion by molar mass, not a printed value.

Legend:
Format in all cases: functional
[1] = test system: Corynebacterium diphtheriae; test: Compound was tested for antibacterial activity against Corynebacterium diphtheria WSU
Procedure, shortened: (§1)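 MICs were found by agar dilution. Test compounds were dissolved in water or in dimethyl sulfoxide, and the mixture was added to the agar before it set.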

[2] = test system: Staphylococcus epidermidis; test: Compound was tested for antibacterial activity against Staph. epidermidis ATCC 12228; procedure, shortened: as §1
Staphylococcus aureus [3] = test: Compound was tested for antibacterial activity against Staphylococcus aureus ATCC 9144; procedure, shortened: as §1
Bacillus subtilis = test: Compound was tested for antibacterial activity against Bacillus subtilis ATCC E6051; procedure, shortened: as §1
Streptococcus pyogenes = test: Compound was tested for antibacterial activity against Strep. pyogenes ATCC 19615; procedure, shortened: as §1
Bacillus cereus = test: Compound was tested for antibacterial activity against Bacillus cereus WSU-60; procedure, shortened: as §1
Staphylococcus aureus [4] = test: Compound was tested for antibacterial activity against Staphylococcus aureus ATCC 25923; procedure, shortened: as §1
Staphylococcus aureus [5] = test: Compound was tested for antibacterial activity against Staphylococcus aureus WSU-196E; procedure, shortened: as §1
Rattus norvegicus = organism: Rattus norvegicus; test: Compound was tested for effect of glycoside on superoxide production in rat heart sarcosomes; design: unit not given here
Procedure, shortened: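 Male Sprague-Dawley rat ventricles were homogenized in 100 mM KCl, 5 mM histidine, pH 7.3. The microsomal (sarcosomal) pellet was taken at 100000g and resuspended in 0.15 M K3PO4, 1 mM EDTA, pH 7.4. Sarcosomes came from six rats prepared concurrently. Each 1 mL reaction held acetylated cytochrome c (38-53 nmol), 300-500 µg protein and 0.1 mM compound. NADPH started the reaction. A550 rise was followed at 37 °C and reported as mean ± SEM, N = 3, with an F test.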

MIC [1] [µg/mL]	MIC [2] [µg/mL]	MIC (Staphylococcus aureus [3]) [µg/mL]	MIC (Bacillus subtilis) [µg/mL]	MIC (Streptococcus pyogenes) [µg/mL]	MIC (Bacillus cereus) [µg/mL]	MIC (Staphylococcus aureus [4]) [µg/mL]	MIC (Staphylococcus aureus [5]) [µg/mL]	SMILES	Activity (Rattus norvegicus)
100 (≈ 240 µM)	20 (≈ 47.9 µM)	50 (≈ 120 µM)	> 200	10 (≈ 24 µM)	200 (≈ 479 µM)	> 200	> 200	NC1C(OCc2cc(O)c3c(c2)C(=O)c2cccc(O)c2C3=O)OC(O)C(O)C1O (configuration not stated)	10.1
100 (≈ 240 µM)	20 (≈ 47.9 µM)	50 (≈ 120 µM)	50 (≈ 120 µM)	10 (≈ 24 µM)	50 (≈ 120 µM)	100 (≈ 240 µM)	> 200	NC1C(OCc2cc(O)c3c(c2O)C(=O)c2ccccc2C3=O)OC(O)C(O)C1O (configuration not stated)	12.8
50 (≈ 120 µM)	50 (≈ 120 µM)	200 (≈ 479 µM)	50 (≈ 120 µM)	50 (≈ 120 µM)	50 (≈ 120 µM)	100 (≈ 240 µM)	200 (≈ 479 µM)	NC1C(OCc2ccc3c(c2O)C(=O)c2c(O)cccc2C3=O)OC(O)C(O)C1O (configuration not stated)	10.5
> 200	200 (≈ 519 µM)	> 200	> 200	100 (≈ 259 µM)	> 200	> 200	> 200	NC1C(OCc2ccc3c(c2)C(=O)c2ccccc2C3=O)OC(O)C(O)C1O (configuration not stated)	2.31
100 (≈ 249 µM)	20 (≈ 49.8 µM)	200 (≈ 498 µM)	50 (≈ 125 µM)	20 (≈ 49.8 µM)	100 (≈ 249 µM)	200 (≈ 498 µM)	200 (≈ 498 µM)	NC1C(OCc2ccc3c(c2O)C(=O)c2ccccc2C3=O)OC(O)C(O)C1O (configuration not stated)	5.49
< 5	< 5	< 5	< 5	< 5	< 5	20 (≈ 37.9 µM)	< 5	COc1cccc2c1C(=O)c1c(O)c3c(c(O)c1C2=O)C[C@@](O)(C(C)=O)C[C@@H]3O[C@H]1C[C@H](N)[C@H](O)[C@H](C)O1 [DAUNORUBICIN]	2.76
20 (≈ 36.8 µM)	< 5	20 (≈ 36.8 µM)	20 (≈ 36.8 µM)	< 5	10 (≈ 18.4 µM)	200 (≈ 368 µM)	10 (≈ 18.4 µM)	COc1cccc2c1C(=O)c1c(O)c3c(c(O)c1C2=O)C[C@@](O)(C(=O)CO)C[C@@H]3O[C@H]1C[C@H](N)[C@H](O)[C@H](C)O1 [DOXORUBICIN]	
